# Results collected from several papers.
# Each line is one published result; the experiments were not run side by side.
# Target: STE20-like serine/threonine-protein kinase (SLK, Homo sapiens, UniProt Q9H2G2)
# Concentration: 1 µM
Structure (SMILES),effect on,method,remaining binding [%]
C=CC(=O)N1CCC(C(=O)NCC(=O)N2CCN(c3nc(-c4cnc(N)nc4C(F)F)nc(N4CCOCC4)n3)CC2)CC1,binding,competition with immobilised ligand,80
CCN1CCN(Cc2ccc(C(=O)Nc3ccc(C)c(Oc4ccc5c(c4)CC(=O)N5)c3)cc2C(F)(F)F)CC1,binding,competition with immobilised ligand,76
CN(CCCC(F)(F)F)c1nccc(-c2cnn3ncccc23)n1,binding,,85
O=C(O)[C@H]1[C@H](Cn2nnc3ccccc3c2=O)CC[C@@H]1C(=O)c1ccc(OCCC2CCOCC2)cc1,cell-free assay,competition with immobilised ligand,96
CC1CCCN1c1nccc(-c2cnn3ncccc23)n1 (stereo not drawn),binding,,100
NS(=O)(=O)c1cc(NC(=O)Cc2ccccc2)ccc1Oc1cccc(Cl)c1,cell-free assay,competition with immobilised ligand,66
O=C(NCCCN1CCOCC1)c1ccc(Nc2ncc(Cl)c(-c3ccc(Cl)s3)n2)cc1,binding,competition with immobilised ligand,8
COc1ccnn2ncc(-c3ccnc(N(C)C)n3)c12,binding,,86
COc1cnc(Nc2cccc(S(N)(=O)=O)c2)nc1N1CCN(c2ccccc2)CC1,binding,competition with immobilised ligand,99
Nc1ncc2c(n1)-c1c([nH]c3ccc(C#CC4CC4)cc13)CCCC2,binding,competition with immobilised ligand,100
Cc1nc(N2CC[C@@H](O)C2)ncc1-c1cc(C(F)(F)F)cc2[nH]ncc12,binding,competition with immobilised ligand,98
C[C@@H]1CCN(c2nccc(-c3cnn4ncccc34)n2)C1,binding,,87
O=C(c1ccc(Nc2ncc(Cl)c(-c3cc4ccccc4s3)n2)cc1)N1CCC(N2CCCC2)CC1,binding,competition with immobilised ligand,1.7
CN([C@@H]1CCc2c(CC(=O)O)c3cc(S(C)(=O)=O)ccc3n2C1)S(=O)(=O)c1ccc(F)cc1,cell-free assay,competition with immobilised ligand,100
c1cnn2ncc(-c3ccnc(N4CCC45COC5)n3)c2c1,binding,,100
O=C(c1ccc(Nc2ncc(Cl)c(-c3ccc(Cl)s3)n2)cc1)N1CCC(N2CCCC2)CC1,binding,competition with immobilised ligand,1.2
CNC(=O)[C@@H]1CC[C@@H](n2c(-c3ccc4cnccc4c3)nc3ccc(C(=O)NCc4cccc(C(N)=O)c4)cc32)C1,binding,competition with immobilised ligand,95
C[C@@]1(Cc2ccc(C#N)cc2)C(=O)N(c2cc(Cl)cc(Cl)c2)c2ncc(C(=O)NC3(c4nc(C5CCC5)no4)CC3)n21,cell-free assay,competition with immobilised ligand,100
O=C(NCC1CCOCC1)c1n[nH]cc1NC(=O)c1c(F)cccc1F,binding,competition with immobilised ligand,99
N[C@H]1CCN(c2nccc(-c3cnn4ncccc34)n2)C1,binding,,86
CC(=O)N1CCC(c2ccc(C(=O)NC3=NCCN3)cc2C(F)(F)F)CC1,cell-free assay,competition with immobilised ligand,94
